The values below come from PubChem BioAssay.

A short description of assay [1]: reduced viability of SK-BR-3 breast cancer cells – cell-based, 24 h, human, pilot screen (AID 572).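 Note: compound exposure lasted between 18 and 24 h rather than exactly 24 h; 100% = carrier-treated control wells.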 The following applies: SK-BR-3 viability, CellTiter-Glo luminescence, at 10 µM, stronger effect = lower value. For orientation: ATP-based viability assays read luminescence as a measure of living cells.
Assay [2] can be described thus: HUVEC growth inhibition – cell-based, human, primary screen (AID 575;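 active = viability at or below 30% in both replicate assays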;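 note: 100% = median of untreated cell wells with 0.1% DMSO on each plate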). The following applies: HUVEC proliferation, CellTiter-Glo luminescence, 72 h; at 10 µM; stronger effect = lower value. The method in brief: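 Test system: primary human umbilical vein endothelial cells; medium: endothelial basal medium with 2% FBS plus growth supplements; dosing: 10 µM compound only; times: 72 h treatment at 37 °C; signal: CTG luminescence; read-out: % viability relative to median vehicle-well signal on each plate; control set: vehicle and MePR control wells; plate: 384-well, collagen-coated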

The nature of assay [3]: H69AR cell proliferation blockers – human, duplicate replicates, primary screen (AID 580;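 active = viability at or under a set limit in both replicates, limit being median viability minus 3 SD, cut at about 48% in these data, passing the limit was not always enough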;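 note: 100% = mean luminescence of untreated wells and 0% = no signal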). Particulars: H69AR lung tumor cells viability, ATP luminescence, 72 h; at 10 µM; stronger effect = lower value.
A short description of assay [4]: MRP1 drug-resistance reversers in H69AR cells – cell-based, doxorubicin co-treatment, pilot screen (AID 601;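 active = viability loss from added drug above about 55%, and viability with drug at most 40%, in both replicates, limit read from the data, passing the limit was not always enough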). Particulars: CellTiter-Glo, 72 h, at 10 µM; for differential viability (reversal): stronger effect = higher value.
Assay [5] can be described thus: yeast transport mutant growth inhibition pilot in 384-well plates, post-Golgi transport modulator project (AID 636; in the data active = inhibition above about 31%). Particulars: absorbance 615 nm, about 18 h, stronger effect = higher value.
Assay [6] can be described thus: growth suppression of yeast trafficking mutant, preliminary HTS, modulators of trafficking downstream of Golgi apparatus project, 1536-format plate, OD 615 nm (AID 637; in the data active = inhibition above about 30%). The following applies: yeast transport mutant growth, absorbance 615 nm, 18 h; stronger effect = higher value.
Setting [7] is: H69AR cells + 2 uM doxorubicin, measured here: viability with 2 uM doxorubicin, stronger effect = lower value.
[8] abbreviates: H69AR cells, compound alone cytotoxicity.

Activity calls are given as the source filed them.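 Rule for the calls, unless noted: active = viability at or below 10% of carrier control in both of two separate runs; inconclusive = viability at or below 10% in only one of the two runs; inactive = the rest.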 Peptide text beside a SMILES is read from it. * marks the point of attachment. Boc = CC(C)(C)OC(=O)*

By viability is commonly meant a read-out of living cells in per cent, often relative to untreated cells. As usually defined, the inhibition is the change of the read-out against control, counted positive when it falls.

For `COc1ccc(OC)c(NC(=O)C2C3CC4OC(=O)C2C4C3)c1` (centres undefined), the viability is 103% (inactive) in assay [1]; 102% (inactive) in assay [2]; 98.3% (inactive) in assay [3]; 90% in assay [4] (setting [7]); 98.3% in assay [4] (setting [8]). The differential viability (reversal) in assay [4] (H69AR cells + 2 uM doxorubicin) was 8.29% (inactive). Moreover, the inhibition in assay [5] was -6.89% (inactive); in assay [6], -4% (inactive).

For `O=C(CN1CCSCC1)N1CCc2[nH]c3ccc(Br)cc3c2C1`, the viability is 84% (inactive) in assay [1]; 69.7% (inactive) in assay [2]; 88.6% (inactive) in assay [3]; 81.5% in assay [4] (setting [7]); 88.6% in assay [4] (setting [8]). Besides, the differential viability (reversal) in assay [4] (H69AR cells + 2 uM doxorubicin) is 7.04% (inactive). The values for the inhibition in assay [5] and in assay [6] were -4.93% (inactive) and 2.18% (inactive), respectively.

In the case of `CC1(C)NC(=O)N(CC(O)CN2CCCC2)C1=O` (centres undefined), the viability in assay [1] is 96% (inactive); in assay [2], 103% (inactive); in assay [3] it was 97.2% (inactive); in assay [4] (setting [7]), 94.2%; in assay [4] (setting [8]), 97.2%. Besides, the differential viability (reversal) in assay [4] (H69AR cells + 2 uM doxorubicin) is 2.99% (inactive). Moreover, the inhibition in assay [5] was 0.13% (inactive); in assay [6] it was -2.79% (inactive).

As for `O=C(Nc1ccc(F)cc1)N(CCCN1CCOCC1)Cc1cc2cc3c(cc2[nH]c1=O)OCO3`, the viability was 85% (inactive) in assay [1]; 105% (inactive) in assay [2]; 90.8% (inactive) in assay [3]; 83.1% in assay [4] (setting [7]); 90.8% in assay [4] (setting [8]). The differential viability (reversal) in assay [4] (H69AR cells + 2 uM doxorubicin) is 7.71% (inactive). Besides, the inhibition in assay [5] is -7.97% (inactive); in assay [6], 2.55% (inactive).

With `NC(=O)OCC(COC(N)=O)c1ccccc1`, the viability in assay [1] was 132% (inactive); in assay [2], 89.3% (inactive); in assay [3], 90.7% (inactive); in assay [4] (setting [7]), 97.5%; in assay [4] (setting [8]), 90.7%. Moreover, the differential viability (reversal) in assay [4] (H69AR cells + 2 uM doxorubicin) was -6.82% (inactive). Further, the inhibition in assay [5] is -0.13% (inactive); in assay [6] it was 2% (inactive).

With `COc1cccc(NC(=O)COC(=O)c2cccnc2)c1`, the viability in assay [1] was 91% (inactive); in assay [2], 83.9% (inactive); in assay [3] it was 91.1% (inactive); in assay [4] (setting [7]) it was 85.3%; in assay [4] (setting [8]) it was 91.1%. Also, the differential viability (reversal) in assay [4] (H69AR cells + 2 uM doxorubicin) was 5.84% (inactive). Moreover, the inhibition in assay [5] is -4.93% (inactive); in assay [6] it was 4.35% (inactive).

As for `Cc1ccccc1Nc1nc(N)nc(CSCc2c(C)noc2C)n1`, the viability in assay [1] is 88% (inactive); in assay [2] it was 101% (inactive); in assay [3], 96.4% (inactive); in assay [4] (setting [7]) it was 98.2%; in assay [4] (setting [8]), 96.4%. For the same compound, the differential viability (reversal) in assay [4] (H69AR cells + 2 uM doxorubicin) was -1.78% (inactive). In addition, the inhibition in assay [5] is 3.51% (inactive); in assay [6] it was 3.09% (inactive).

Turning to `O=S(=O)(c1cccs1)N1CCN(Cc2nc3ccccc3s2)CC1`, the viability in assay [1] was 87% (inactive); in assay [2], 72.1% (inactive); in assay [3], 84.9% (inactive); in assay [4] (setting [7]), 101%; in assay [4] (setting [8]), 84.9%. The differential viability (reversal) in assay [4] (H69AR cells + 2 uM doxorubicin) is -16.2% (inactive). Moreover, the inhibition is 4.79% (inactive) in assay [5] and 30.2% (active) in assay [6].

As for `Cc1ccc(Cn2nnnc2CN2CCC(O)(c3ccccc3F)CC2)cc1`, the viability is 62% (inactive) in assay [1]; 92.6% (inactive) in assay [2]; 83.1% (inactive) in assay [3]; 85.4% in assay [4] (setting [7]); 83.1% in assay [4] (setting [8]). Also, the differential viability (reversal) in assay [4] (H69AR cells + 2 uM doxorubicin) was -2.32% (inactive). Further, the results for the inhibition in assay [5] and in assay [6] were -8.36% (inactive) and -0.65% (inactive), respectively.

`CCN(CCCc1ccccc1)CCCc1ccccc1`: the viability in assay [1] was 76% (inactive); in assay [2] it was 77.6% (inactive); in assay [3] it was 78.6% (inactive); in assay [4] (setting [7]), 91.2%; in assay [4] (setting [8]), 78.6%. Besides, the differential viability (reversal) in assay [4] (H69AR cells + 2 uM doxorubicin) is -12.7% (inactive). In addition, the values for the inhibition in assay [5] and in assay [6] were 2.34% (inactive) and 15% (inactive), respectively.

Consider `CS(=O)(=O)N(CC(=O)Nc1ccc2c(c1)OCO2)Cc1ccc(Cl)cc1`, for which the viability in assay [1] was 70% (inactive); in assay [2], 88.5% (inactive); in assay [3], 95% (inactive); in assay [4] (setting [7]) it was 103%; in assay [4] (setting [8]), 95%. Moreover, the differential viability (reversal) in assay [4] (H69AR cells + 2 uM doxorubicin) was -7.89% (inactive). Besides, the figures for the inhibition in assay [5] and in assay [6] were -6.58% (inactive) and 2.73% (inactive), respectively.

Turning to `CCC(C)C(NC(=O)OC(C)(C)C)C(=O)NC(CC(C)C)C(N)=O` (stereo not drawn) (Boc-Ile-Leu-NH2; configuration not given here), the viability in assay [1] is 109% (inactive); in assay [2], 114% (inactive); in assay [3], 98.9% (inactive); in assay [4] (setting [7]), 89.1%; in assay [4] (setting [8]), 98.9%. In assay [4] (H69AR cells + 2 uM doxorubicin), the differential viability (reversal) was 9.78% (inactive). In addition, the inhibition in assay [5] is -2.73% (inactive); in assay [6] it was -1.8% (inactive).

Regarding `Cc1sc2nc3n(c(=O)c2c1C)NC(=O)CC3`, the viability in assay [1] was 104% (inactive); in assay [2] it was 86.3% (inactive); in assay [3], 94% (inactive); in assay [4] (setting [7]) it was 88.4%; in assay [4] (setting [8]), 94%. The differential viability (reversal) in assay [4] (H69AR cells + 2 uM doxorubicin) is 5.63% (inactive). Further, the inhibition is -4.79% (inactive) in assay [5] and 1.82% (inactive) in assay [6].

Take `O=C(NCC12CC3CC(C1)CC(CNC(=O)N1CCCC1)(C3)C2)N1CCCC1`: the viability in assay [1] is 78% (inactive); in assay [2], 90.1% (inactive); in assay [3], 84.8% (inactive); in assay [4] (setting [7]), 89.5%; in assay [4] (setting [8]), 84.8%. Also, in assay [4] (H69AR cells + 2 uM doxorubicin), the differential viability (reversal) was -4.64% (inactive). In addition, the inhibition in assay [5] is -10.3% (inactive); in assay [6] it was 1.77% (inactive).

In the case of `COc1ccc(-c2noc(CSc3nc4ccccc4c(=O)n3-c3ccccc3)n2)cc1OC`, the viability is 69% (inactive) in assay [1]; 110% (inactive) in assay [2]; 87.1% (inactive) in assay [3]; 80.7% in assay [4] (setting [7]); 87.1% in assay [4] (setting [8]). In assay [4] (H69AR cells + 2 uM doxorubicin), the differential viability (reversal) was 6.39% (inactive). Further, the inhibition in assay [5] was -9.04% (inactive); in assay [6], -0.55% (inactive).

`CSc1c(C#N)c(N)c(C#N)c2c1COC(C)(C)C2`: the viability in assay [1] was 94% (inactive); in assay [2] it was 90.1% (inactive); in assay [3], 88% (inactive); in assay [4] (setting [7]), 89.1%; in assay [4] (setting [8]) it was 88%. The differential viability (reversal) in assay [4] (H69AR cells + 2 uM doxorubicin) was -1.11% (inactive). Besides, the inhibition in assay [5] was -11.1% (inactive); in assay [6], 2.1% (inactive).

Consider `Cc1ccc(-n2c(C)cc3c2CCCC3=O)cc1`, for which the viability was 113% (inactive) in assay [1]; 112% (inactive) in assay [2]; 93.3% (inactive) in assay [3]; 94.1% in assay [4] (setting [7]); 93.3% in assay [4] (setting [8]). In addition, the differential viability (reversal) in assay [4] (H69AR cells + 2 uM doxorubicin) was -0.79% (inactive). The inhibition is -9.07% (inactive) in assay [5] and -3.09% (inactive) in assay [6].

With `CCCCOc1ccc(C(=O)Nc2ccc(N3CCN(C(C)=O)CC3)cc2)cc1`, the viability in assay [1] was 81% (inactive); in assay [2] it was 88.8% (inactive); in assay [3] it was 94.4% (inactive); in assay [4] (setting [7]) it was 106%; in assay [4] (setting [8]), 94.4%. Moreover, the differential viability (reversal) in assay [4] (H69AR cells + 2 uM doxorubicin) is -11.3% (inactive). The inhibition in assay [5] is -1.78% (inactive); in assay [6] it was 0.91% (inactive).
